ChEMBL document CHEMBL1149712, “Pyrrolidine-carboxamides and oxadiazoles as potent hNK1 antagonists” (Bioorg Med Chem Lett, 2007)
pIC50: −log10 of the molar value.

How the values were obtained:
[1] = molecular target: T1, Substance-P receptor (Homo sapiens, UniProt P25103); test: Displacement of [125I]SP from human NK1 receptor expressed in CHO cells; assay type: cell-based
[2] = molecular target: Cytochrome P450 2D6 (Homo sapiens, UniProt P10635); test: Inhibition of human CYP2D6; assay type: ADME
Cytochrome P450 2D6, sequence (P10635 whole entry): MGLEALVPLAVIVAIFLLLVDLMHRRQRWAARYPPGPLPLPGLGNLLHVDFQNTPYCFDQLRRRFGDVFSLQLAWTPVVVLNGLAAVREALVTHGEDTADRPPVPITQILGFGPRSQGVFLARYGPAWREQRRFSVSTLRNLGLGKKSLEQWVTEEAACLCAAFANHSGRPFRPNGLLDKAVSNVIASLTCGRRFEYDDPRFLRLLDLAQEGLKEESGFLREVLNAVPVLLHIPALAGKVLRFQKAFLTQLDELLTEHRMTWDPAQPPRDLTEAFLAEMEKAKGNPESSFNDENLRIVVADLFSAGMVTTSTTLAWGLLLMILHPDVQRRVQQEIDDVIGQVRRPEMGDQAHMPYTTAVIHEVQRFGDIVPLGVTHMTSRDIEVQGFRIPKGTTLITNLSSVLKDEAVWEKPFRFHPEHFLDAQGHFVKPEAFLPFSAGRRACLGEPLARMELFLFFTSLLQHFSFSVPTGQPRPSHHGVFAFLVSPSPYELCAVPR

[3] = molecular target: Cytochrome P450 3A4 (Homo sapiens, UniProt P08684); test: Inhibition of human CYP3A4; assay type: ADME
Cytochrome P450 3A4, sequence (P08684 whole entry): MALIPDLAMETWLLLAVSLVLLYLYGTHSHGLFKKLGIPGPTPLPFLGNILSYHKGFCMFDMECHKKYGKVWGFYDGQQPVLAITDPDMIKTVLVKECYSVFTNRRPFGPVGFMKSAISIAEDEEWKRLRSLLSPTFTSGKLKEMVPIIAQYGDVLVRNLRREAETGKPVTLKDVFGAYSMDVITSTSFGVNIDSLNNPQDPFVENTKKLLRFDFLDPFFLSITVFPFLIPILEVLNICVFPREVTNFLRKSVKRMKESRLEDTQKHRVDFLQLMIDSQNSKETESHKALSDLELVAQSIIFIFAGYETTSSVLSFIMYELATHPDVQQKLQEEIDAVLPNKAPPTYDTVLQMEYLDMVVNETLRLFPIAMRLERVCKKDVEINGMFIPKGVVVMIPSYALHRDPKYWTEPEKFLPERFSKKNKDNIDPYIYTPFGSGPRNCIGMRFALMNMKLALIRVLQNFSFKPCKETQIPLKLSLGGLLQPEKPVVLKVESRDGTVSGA

[4] = tested on: Gerbil, jird; test: Inhibition of agonist-induced foot tapping in iv dosed gerbil; assay type: functional; settings: Meriones
Outline: (§1)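 Gerbils received the test compound by iv infusion, followed by a central (icv) injection of an NK1 agonist at a set time after infusion (0, 4 or 24 h). The agonist-induced foot-tapping response was monitored for blockade. Results are reported as % inhibition at a single dose (mpk) or as ED50.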

[5] = molecular target: T1, Substance-P receptor; test: Displacement of [125I]SP from human NK1 receptor expressed in CHO cells in presence of 50% human serum; assay type: cell-based
[6] = tested on: Gerbil, jird; test: Inhibition of agonist-induced foot tapping in iv dosed gerbil after 24 hrs; assay type: functional; settings: Meriones; outline: as §1
[7] = molecular target: Cytochrome P450 2C9 (Homo sapiens, UniProt P11712); test: Inhibition of human CYP2C9; assay type: ADME
Cytochrome P450 2C9, sequence (P11712 whole entry): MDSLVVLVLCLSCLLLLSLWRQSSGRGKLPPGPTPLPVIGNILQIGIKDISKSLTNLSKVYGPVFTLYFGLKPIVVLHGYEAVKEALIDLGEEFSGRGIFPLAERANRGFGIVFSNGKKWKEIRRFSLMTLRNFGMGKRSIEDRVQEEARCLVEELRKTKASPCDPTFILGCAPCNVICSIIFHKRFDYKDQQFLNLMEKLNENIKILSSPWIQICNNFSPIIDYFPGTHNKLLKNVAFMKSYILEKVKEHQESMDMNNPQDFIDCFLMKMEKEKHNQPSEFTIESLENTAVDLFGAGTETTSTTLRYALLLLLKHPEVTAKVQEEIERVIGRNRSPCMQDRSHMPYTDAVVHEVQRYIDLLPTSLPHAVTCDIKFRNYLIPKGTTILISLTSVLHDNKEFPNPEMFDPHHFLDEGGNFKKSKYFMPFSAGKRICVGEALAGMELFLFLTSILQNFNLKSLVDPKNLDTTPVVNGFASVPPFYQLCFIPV

[8] = tested on: Gerbil, jird; test: Inhibition of agonist-induced foot tapping in gerbil at 6 mpk, iv after 24 hrs; assay type: functional; settings: Meriones; outline: as §1
[9] = tested on: Gerbil, jird; test: Inhibition of agonist-induced foot tapping in gerbil at 2 mpk, iv after 24 hrs; assay type: functional; settings: Meriones, 4 h, in the assay text read “after 4 hrs” for “after 24 hrs”; outline: as §1
[10] = Half life in rat; assay type: ADME, organism-based; settings: in vivo
[11] = tested on: Gerbil, jird; test: Inhibition of agonist-induced foot tapping in gerbil at 3 mpk, iv after 24 hrs; assay type: functional; settings: Meriones; outline: as §1

T1 sequence (P25103 whole entry): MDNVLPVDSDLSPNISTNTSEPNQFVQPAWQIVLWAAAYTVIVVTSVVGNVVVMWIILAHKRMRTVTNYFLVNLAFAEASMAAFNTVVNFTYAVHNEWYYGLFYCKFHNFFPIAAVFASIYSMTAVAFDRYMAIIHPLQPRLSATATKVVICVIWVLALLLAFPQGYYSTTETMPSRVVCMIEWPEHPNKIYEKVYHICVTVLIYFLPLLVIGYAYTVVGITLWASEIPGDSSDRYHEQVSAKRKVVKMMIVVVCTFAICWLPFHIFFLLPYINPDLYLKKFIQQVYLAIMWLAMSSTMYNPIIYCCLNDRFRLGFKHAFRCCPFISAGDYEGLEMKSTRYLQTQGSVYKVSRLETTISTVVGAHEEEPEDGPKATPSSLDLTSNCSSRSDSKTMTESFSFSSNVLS

Structure (SMILES)	pIC50 [1]	pIC50 [5]	also measured
CN(Cc1cc(C(F)(F)F)cc(C(F)(F)F)c1)C(=O)[C@H]1CN(C(=O)NC2CCCCC2)C[C@@H]1c1ccccc1	9.10	–	–
CN(Cc1cc(C(F)(F)F)cc(C(F)(F)F)c1)C(=O)[C@H]1CN(C(=O)C2CCNCC2)C[C@@H]1c1ccccc1	8.39	–	–
Cc1cnc(C(=O)N2C[C@H](C(=O)N(C)Cc3cc(C(F)(F)F)cc(C(F)(F)F)c3)[C@@H](c3ccc(F)cc3C)C2)cn1	10.05	8.10	pIC50 [2]: 4.14; pIC50 [3]: 4.96; ED50 [4]: 6 mg/kg; ED50 [6]: 6 mg/kg; pIC50 [7]: 4.37
CN(Cc1cc(C(F)(F)F)cc(C(F)(F)F)c1)C(=O)[C@H]1CN(C(=O)c2cncnc2)C[C@@H]1c1ccccc1	7.62	–	–
CC(=O)N1CCC(C(=O)N2C[C@H](C(=O)N(C)Cc3cc(C(F)(F)F)cc(C(F)(F)F)c3)[C@H](c3ccccc3)C2)CC1	8.43	–	–
CC(=O)N1CCC(C(=O)N2C[C@@H](C(=O)N(C)Cc3cc(C(F)(F)F)cc(C(F)(F)F)c3)[C@H](c3ccccc3)C2)CC1	9.01	–	–
CC(C)(C)OC(=O)N1CC[C@H](c2ccccc2)[C@@H](C(=O)NCc2cc(C(F)(F)F)cc(C(F)(F)F)c2)C1	6.35	–	–
CN(Cc1cc(C(F)(F)F)cc(C(F)(F)F)c1)C(=O)[C@H]1CN(C(=O)OC(C)(C)C)C[C@@H]1c1ccccc1	7.96	–	–
CN(Cc1cc(C(F)(F)F)cc(C(F)(F)F)c1)C(=O)[C@H]1CN(C(=O)C2CCCCC2)C[C@@H]1c1ccccc1	9.17	–	–
Cc1cnc(C(=O)N2C[C@H](C(=O)N(C)Cc3cc(C(F)(F)F)cc(C(F)(F)F)c3)[C@@H](c3ccccc3)C2)cn1	9.24	–	–
CC(C)(C)OC(=O)N1C[C@H](C(=O)NCc2cc(C(F)(F)F)cc(C(F)(F)F)c2)[C@@H](c2ccccc2)C1	6.85	–	–
CC(=O)N1CCC(C(=O)N2C[C@H](C(=O)N(C)C(C)(C)c3cc(C(F)(F)F)cc(C(F)(F)F)c3)[C@@H](c3ccc(F)cc3C)C2)CC1	10.30	9.29	inhibition in vivo at 6 mg/kg [8]: 2%; pIC50 [2]: 4.24; pIC50 [3]: 4.31; inhibition in vivo at 2 mg/kg [9]: 100%; pIC50 [7]: < 4.00
CC(=O)N1CCC(C(=O)N2C[C@H](C(=O)N(C)Cc3cc(C(F)(F)F)cc(C(F)(F)F)c3)[C@@H](c3ccc(F)cc3C)C2)CC1	10.30	9.68	inhibition in vivo at 6 mg/kg [8]: 24%; pIC50 [2]: 4.04; pIC50 [3]: 4.96; inhibition in vivo at 2 mg/kg [9]: 100%; pIC50 [7]: 4.16
CC(=O)N1CCC(C(=O)N2C[C@H](c3nc(C(C)(C)c4cc(C(F)(F)F)cc(C(F)(F)F)c4)no3)[C@@H](c3ccc(F)cc3C)C2)CC1	10.15	8.55	inhibition in vivo at 6 mg/kg [8]: 1%; inhibition in vivo at 2 mg/kg [9]: 92%
CC(=O)N1CCC(C(=O)N2C[C@@H](c3nc(C(C)(C)c4cc(C(F)(F)F)cc(C(F)(F)F)c4)no3)[C@H](c3ccc(F)cc3C)C2)CC1	9.77	7.70	inhibition in vivo at 6 mg/kg [8]: 1%
CC(=O)N1CCC(C(=O)N2C[C@H](c3noc(C(C)(C)c4cc(C(F)(F)F)cc(C(F)(F)F)c4)n3)[C@@H](c3ccc(F)cc3C)C2)CC1	10.15	8.22	pIC50 [2]: 4.20; pIC50 [3]: 4.00; pIC50 [7]: 5.05
CC(=O)N1CCC(C(=O)N2C[C@@H](c3noc(C(C)(C)c4cc(C(F)(F)F)cc(C(F)(F)F)c4)n3)[C@H](c3ccc(F)cc3C)C2)CC1	10.52	9.77	inhibition in vivo at 6 mg/kg [8]: 60%
CN(Cc1cc(C(F)(F)F)cc(C(F)(F)F)c1)C(=O)[C@H]1CN(CC2CCCCC2)C[C@@H]1c1ccccc1	7.21	–	–
CN(Cc1cc(C(F)(F)F)cc(C(F)(F)F)c1)C(=O)[C@H]1CN(C(=O)N2CCCCC2)C[C@@H]1c1ccccc1	7.89	–	–
CN(Cc1cc(C(F)(F)F)cc(C(F)(F)F)c1)C(=O)[C@H]1CN(C(=O)c2ncccn2)C[C@@H]1c1ccccc1	9.08	–	–
CN(Cc1cc(C(F)(F)F)cc(C(F)(F)F)c1)C(=O)[C@H]1CN(C(=O)c2cnccn2)C[C@@H]1c1ccccc1	9.13	–	–
CN(Cc1cc(C(F)(F)F)cc(C(F)(F)F)c1)C(=O)[C@H]1CN(C(=O)c2ccncn2)C[C@@H]1c1ccccc1	8.47	–	–
CC(=O)N1CCC(C(=O)N2C[C@H](C(=O)N(C)Cc3cc(C(F)(F)F)cc(C(F)(F)F)c3)[C@@H](c3ccccc3)C2)CC1 (stereo in doubt; 8c)	9.38	8.35	pIC50 [2]: 4.62; pIC50 [3]: 4.74; ED50 [4]: 0.41 mg/kg; half-life [10]: 42 min; inhibition in vivo at 3 mg/kg [11]: 29%; pIC50 [7]: 4.59
CC(=O)N1CCC(C(=O)N2C[C@H](C(=O)N(C)Cc3cc(C(F)(F)F)cc(C(F)(F)F)c3)[C@@H](c3ccccc3)C2)CC1 (stereo in doubt; 27)	9.92	–	–
